# MrgX1 antag: antagonists of human MrgX1 receptor, primary screen, HEK293 cells, Fluo-4 calcium flux | 310,000 tested, 1.3% active | B-score at 10 µM | AID 588676, 2011 | BAM8-22 antagonism; active compounds read low | Mas-related G-protein coupled receptor member X1 (Homo sapiens), Q96LB2;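 active = calcium-response B-score plate-corrected more than 3 library SD below zero, starting fluorescence within 5 deviations, no agonist response on first addition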;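 note: peak minus trough fluorescence over baseline after final BAM8-22 challenge near maximal dose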
# Target sequence (Q96LB2 whole entry, looked up): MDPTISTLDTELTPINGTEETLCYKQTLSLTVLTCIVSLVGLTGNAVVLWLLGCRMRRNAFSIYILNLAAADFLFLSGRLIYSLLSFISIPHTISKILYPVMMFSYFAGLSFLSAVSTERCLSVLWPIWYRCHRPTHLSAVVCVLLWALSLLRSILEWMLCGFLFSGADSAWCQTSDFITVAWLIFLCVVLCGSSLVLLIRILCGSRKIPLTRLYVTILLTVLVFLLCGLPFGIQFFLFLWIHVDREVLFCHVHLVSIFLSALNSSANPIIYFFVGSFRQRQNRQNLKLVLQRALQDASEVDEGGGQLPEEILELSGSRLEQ
# RGS4 block: RGS4 inhibitors, primary screen, cell-based, HEK293 M3R inducible RGS4, calcium flux | Regulator of G-protein signaling 4 (Homo sapiens), P49798 | Fluo-4 calcium flux; active compounds read high; triggered by carbachol at its EC20 | B-score at 10 µM | 310,000 tested, 0.45% active;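 active = B-score, a plate-corrected calcium signal, over three deviations above library mean, with baseline fluorescence within five deviations of library mean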;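 note: RGS4 expression induced by doxycycline in cells with stable M3 receptor; B-score is computed from the integrated fluorescence ratio over baseline after carbachol; higher B-score means a larger calcium signal and so more RGS4 inhibition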
# Target sequence (P49798 whole entry, looked up): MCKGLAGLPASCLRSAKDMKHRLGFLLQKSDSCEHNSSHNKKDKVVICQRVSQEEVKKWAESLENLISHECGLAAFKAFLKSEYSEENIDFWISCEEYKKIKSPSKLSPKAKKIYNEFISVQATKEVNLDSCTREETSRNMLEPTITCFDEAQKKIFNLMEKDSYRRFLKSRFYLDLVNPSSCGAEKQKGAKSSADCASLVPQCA
# RGS4 pot: RGS4 potentiators or activators, primary screen, cell-based, HEK293 M3R inducible RGS4, calcium flux; B-score at 10 µM; 310,000 tested, 0.92% active; carbachol calcium flux Fluo4; active compounds read low;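 active = B-score of the integrated calcium signal more than 4 SD below the library mean, with starting fluorescence not abnormally high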;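 note: negative B-score means reduced calcium response which marks RGS4 activation or potentiation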
#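 Assay system: Inducible-RGS4 HEK293 cells carrying M3 receptor | Schedule: Compound preincubation 20 min at room temperature before agonist | Signal: Kinetic calcium fluorescence imaging with Fluo4-AM dye, 2 µM | Read-out basis: B score from integrated fluorescence ratio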
# MrgX1 ag: agonists of human MrgX1 receptor, primary screen, HEK293 cells, Fluo-4 calcium flux; 310,000 tested, 0.44% active; B-score at 10 µM; AID 588627, 2011; Fluo-4 calcium fluorescence, agonist mode; active compounds read high;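 active = calcium response B-score plate-corrected fluorescence ratio at least 3 library SD, with starting fluorescence B-score inside 5 SD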
#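 Assay system: MrgX1-expressing HEK293 cells / Amount: fifteen thousand cells per well / Doses: test compound in the initial addition of three / Timing: cells plated overnight, dye loaded 0.5 h 37 °C, 0.5 h room temperature / Technique: kinetic calcium dye fluorescence, Fluo-4 NW / Control set: positive and negative controls per plate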
# MrgX1 allo act: positive allosteric modulators of MrgX1, primary screen, HEK293 cells, Fluo-4 calcium flux; Mas-related G-protein coupled receptor member X1 (Homo sapiens), Q96LB2; FDSS; active compounds read high; B-score at 10 µM; 310,000 tested, 0.63% active; AID 588675, 2011;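 active = plate-corrected calcium response at least 3 library SD above typical, normal starting fluorescence, not activating the receptor alone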;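 note: compound read alongside a low EC10 to EC30 dose of BAM8-22 agonist; peak minus trough fluorescence over baseline measured at the second addition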
# MrgX1 antag conf: MrgX1 receptor antagonists, duplicate retest, confirmation, HEK293 cells, Fluo-4 calcium flux. shares compounds with MrgX1 antag. remaining BAM8-22 calcium response % of control (active compounds read low), % at 10 µM. BAM8-22 calcium flux; active compounds read low. 2,300 tested, 19% active;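 active = remaining agonist calcium response no higher than 100% minus 3 SD of agonist-only control wells, with starting fluorescence near control levels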;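 note: agonist BAM8-22 given at a near maximal EC90 to ECmax level; peak minus minimum fluorescence divided by baseline after agonist addition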
# HEK293 Ca flux: nonspecific calcium signal in parental HEK293, confirmation, counter-screen for MrgX1 antagonist project, parental HEK293 cells, Fluo-4 calcium flux; shares compounds with MrgX1 antag; Fluo-4 calcium fluorescence, FDSS; fluorescence ratio F(max-min)/F0 at 10 µM; 4,000 tested, 2% active;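 active = duplicate-averaged calcium fluorescence ratio at least three times the standard deviation of buffer wells, a nonspecific response in parental cells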
# HEK293 Ca counter: calcium response in parental HEK293 cells, primary screen, counter-screen for MrgX1 allosteric activator project, cell-based, Fluo-4 calcium flux, duplicate; shares compounds with MrgX1 antag; 4,000 tested, 0.4% active; Fluo-4 fluorescence ratio; active compounds read high; AID 624114, 2012; fluorescence ratio F(max-min)/F0 at 10 µM;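 active = calcium fluorescence ratio, averaged over duplicates, at least 3 SD of the buffer-well ratio, meaning a nonspecific response in receptor-free cells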;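 note: untransfected parental HEK293 lacking MrgX1 used as counterscreen for MrgX1 allosteric activators; fluorescence change taken during the second addition on a kinetic imager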
# HEK293 Ca cntr2: calcium response in parental HEK293 cells, primary screen, counter-screen for MrgX1 agonist project, cell-based, Fluo-4 calcium flux, duplicate, agonist mode | shares compounds with MrgX1 antag | Fluo-4 calcium fluorescence (FDSS); active compounds read high | fluorescence ratio F(max-min)/F0 at 10 µM | 4,000 tested, 8.7% active | AID 624115, 2012;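 active = calcium fluorescence ratio at least three times the spread of buffer wells, meaning a non-specific response in parental cells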
# Active calls of the source: *; i = inactive; / = no result given. An excerpt weighted towards active compounds, which were near 3.5% of everything screened.
SMILES,MrgX1 antag,RGS4 block,RGS4 pot,MrgX1 ag,MrgX1 allo act,MrgX1 antag conf,HEK293 Ca flux,HEK293 Ca counter,HEK293 Ca cntr2
O=C(Oc1ccc(Cl)c2cccnc12)N1CCCCC1,-5.5*,i,i,i,i,i,i,i,i
COc1ccc(N2CC(C(=O)Nc3cccc(S(=O)(=O)N4CCCC4)c3)CC2=O)c(OC)c1 (stereo not given),-9*,i,i,i,i,i,i,i,i
COc1cc(CNn2cn[nH]c2=S)cc(Cl)c1OCc1ccccc1,i,i,i,i,i,/,/,/,/
COc1ccc(OC)c(NCc2nnc(-c3ccccc3)o2)c1,i,i,i,i,i,/,/,/,/
CC1(C)CC(=O)C=C(NCCO)C1,-4.7*,i,i,i,i,i,i,i,i
Cc1onc(-c2ccccc2)c1C(O)c1ccc(F)cc1 (stereo not given),i,i,i,i,i,/,/,/,/
Cc1ccc(C2C3=C(CCCC3=O)N=C3c4ccccc4C(=O)C32)cc1 (stereo not given),-16*,i,i,i,i,i,i,i,i
COc1cc(C(=O)N2CCN(Cc3ccc4c(c3)OCO4)CC2)cc(OC)c1OC,i,i,i,i,i,/,/,/,/
NC(=O)c1ccsc1NC(=O)CCS(=O)(=O)c1ccc(F)cc1,-5.9*,i,i,i,i,80%*,i,i,i
COc1ccc2c(c1)c(=O)c(C(=O)c1ccc(C)cc1)cn2CC(=O)Nc1ccc(F)cc1,i,i,i,i,i,/,/,/,/
Fc1ccc(CN2CCSCC2)cc1F,-4.5*,i,i,i,i,i,i,i,i
CC(=O)c1ccc(-c2ccc(C(=O)NCC(c3ccc(F)cc3)N3CCOCC3)o2)cc1 (stereo not given),-8*,i,i,i,i,60%*,i,i,i
O=C(COc1coc(CN2CCN(c3cccc(Cl)c3)CC2)cc1=O)NC1CCCC1,i,i,i,i,i,/,/,/,/
C=CCNC(=S)Nc1ccccc1-c1nnc2n1CCCCC2,i,i,i,i,i,/,/,/,/
O=C(NCCc1ccccc1)C1CCN(S(=O)(=O)N2CCC3(CC2)OCCO3)CC1,-6*,i,i,i,i,i,i,i,i
CCN1CCN(c2ncnc3c2nnn3Cc2ccccc2)CC1,-4.6*,i,i,i,i,i,i,i,i
N#Cc1c(N)nc2c(c1-c1ccc(F)cc1)c(=O)nc1sccn12,i,i,i,i,i,/,/,/,/
O=C(Nc1ccc(Cl)c(Cl)c1)c1cccc(S(=O)(=O)NCc2cccnc2)c1,i,i,i,i,i,/,/,/,/
O=C1C(C=NCc2ccco2)=C(O)c2ccccc21,-8.6*,i,i,i,i,i,i,i,i
Cc1ccc(N2CCC(N3CCN(C)C(CCO)C3)CC2)cc1 (stereo not given),-5*,i,i,i,i,i,i,i,i
Cc1ccc(S(=O)(=O)NCC(=O)OCC(=O)NCc2ccc(F)cc2)cc1,i,i,i,i,i,/,/,/,/
COc1cc(/C=C2\C(=N)N3N=C(C)SC3=NC2=O)cc(OC)c1OCCOc1ccccc1C,i,i,i,i,i,/,/,/,/
COc1ccc(C(=O)OC(C)C(=O)NC(C)CCc2ccccc2)c(OC)c1 (stereo not given),i,i,i,i,i,/,/,/,/
Cc1nn(-c2nnc(NC3CCCCC3)nn2)c(C)c1Br,-4.5*,i,i,i,i,i,i,i,i
NC(=O)c1ccsc1NC(=O)COC(=O)Cc1cccc2ccccc12,-6.8*,i,i,i,i,42%*,i,i,i
SMILES,MrgX1 antag,RGS4 block,RGS4 pot,MrgX1 ag,MrgX1 allo act,MrgX1 antag conf,HEK293 Ca flux,HEK293 Ca counter,HEK293 Ca cntr2
S=C(Nc1ccccc1)Nc1ccc(Br)cc1,-7.3*,i,i,i,i,69%*,i,i,i
CCOC(=O)c1[nH]cnc1C(=O)Nc1ccccc1OC,i,i,i,i,i,/,/,/,/
COC(=O)CC1COc2ccccc2N1C(=O)c1cc(OC)c(OC)c(OC)c1 (stereo not given),-5*,i,i,i,i,i,i,i,i
COc1cc(OC)c(NS(=O)(=O)c2cc(Br)cnc2N)cc1Cl,i,i,i,i,i,/,/,/,/
Brc1ccccc1C1CC(c2ccccc2)=Nc2ccccc2N1 (stereo not given),i,i,i,i,i,/,/,/,/
OC(C#CCN1CCCCC1)(c1ccccc1)c1ccccc1,i,i,i,i,i,/,/,/,/
COc1ccccc1NC(=O)Nc1nc(CC(=O)NCc2c(F)cccc2F)cs1,i,i,i,i,i,/,/,/,/
CCOc1cc(/C=C(\C#N)C(=O)Nc2cccc(C(=O)O)c2)cc(Br)c1OC(=O)c1ccc(OC)cc1,-10*,i,-8.1*,i,i,i,i,i,50*
COc1ccccc1NC(=O)c1ccc2nc(C)c(C)nc2c1,-8.1*,i,i,i,i,i,i,i,i
CCCCC1CCC(C(=O)N(C)CC(=O)Nc2cccc(F)c2)CC1 (stereo not given),-5.4*,i,i,i,i,i,i,i,i
CC(C)NC(=O)NC(=O)COc1ncnc2sccc12,-4.9*,i,i,i,i,i,i,i,i
S=C(Nc1ccccc1)Nc1cccc(Br)c1,-5.4*,i,i,i,i,63%*,i,i,i
